Laboratory results: ChEMBL document CHEMBL4190276, “Design, synthesis and evaluation of coumarin-pargyline hybrids as novel dual inhibitors of monoamine oxidases and amyloid-β aggregation for the treatment of Alzheimer's disease” (Eur J Med Chem, 2017)

Legend:
[1] = Permeability of the compound in PBS/EtOH at […] after 16 hrs by PAMPA; assay type: ADME; details: read-out: Peff
[2] = biological target: T1, Amine oxidase [flavin-containing] A (Homo sapiens, UniProt P21397); assay: Inhibition of recombinant human MAO-A using p-tyramine as substrate preincubated for 15 mins followed by substrate addition measured after 20 mins by amplex red reagent based fluorescence assay
T1 sequence (P21397 whole entry): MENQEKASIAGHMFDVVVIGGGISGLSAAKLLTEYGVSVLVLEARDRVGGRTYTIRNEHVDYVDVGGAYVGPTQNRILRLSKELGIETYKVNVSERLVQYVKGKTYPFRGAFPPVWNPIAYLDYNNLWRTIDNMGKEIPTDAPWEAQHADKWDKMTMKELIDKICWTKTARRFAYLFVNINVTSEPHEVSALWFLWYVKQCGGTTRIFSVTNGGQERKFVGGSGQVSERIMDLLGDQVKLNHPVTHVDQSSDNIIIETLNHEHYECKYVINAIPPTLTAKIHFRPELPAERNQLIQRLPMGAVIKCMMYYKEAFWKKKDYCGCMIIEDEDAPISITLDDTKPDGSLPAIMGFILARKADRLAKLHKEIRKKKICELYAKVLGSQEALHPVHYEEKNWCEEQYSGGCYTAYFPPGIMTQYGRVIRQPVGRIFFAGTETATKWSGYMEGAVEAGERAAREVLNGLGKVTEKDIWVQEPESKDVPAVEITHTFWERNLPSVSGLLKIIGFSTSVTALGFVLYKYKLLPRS

[3] = biological target: T2, Amine oxidase [flavin-containing] B (Homo sapiens, UniProt P27338); assay: Inhibition of recombinant human MAO-B using p-tyramine as substrate preincubated for 15 mins followed by substrate addition measured after 20 mins by amplex red reagent based fluorescence assay
T2 sequence (P27338 whole entry): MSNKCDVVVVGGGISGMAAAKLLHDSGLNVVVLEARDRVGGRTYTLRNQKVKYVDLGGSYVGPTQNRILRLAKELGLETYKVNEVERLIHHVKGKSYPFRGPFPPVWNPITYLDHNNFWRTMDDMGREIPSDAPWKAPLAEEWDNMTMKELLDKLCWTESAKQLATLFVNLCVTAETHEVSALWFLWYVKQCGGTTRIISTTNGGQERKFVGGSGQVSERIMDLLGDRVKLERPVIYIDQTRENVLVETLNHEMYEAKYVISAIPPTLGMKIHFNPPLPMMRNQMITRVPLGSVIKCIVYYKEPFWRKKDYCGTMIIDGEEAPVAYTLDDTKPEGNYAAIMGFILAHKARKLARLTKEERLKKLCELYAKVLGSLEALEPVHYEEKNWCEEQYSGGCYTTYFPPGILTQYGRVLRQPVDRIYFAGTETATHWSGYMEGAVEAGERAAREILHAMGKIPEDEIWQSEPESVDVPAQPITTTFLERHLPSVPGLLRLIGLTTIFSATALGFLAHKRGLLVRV

Homo sapiens = species: Homo sapiens; assay: Selectivity index, ratio of IC50 for recombinant human MAO-A to IC50 for recombinant human MAO-B
Method in brief: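 Commercial human MAO-A (1.1 μg protein) and MAO-B (7.5 μg protein) adjusted to equal velocity (165 pmol p-tyramine/min). Compounds from 10 mM DMSO stock diluted in 0.05 M potassium phosphate, pH 7.4. Preincubated with enzyme 15 min at 37 °C in the dark; 200 μM Amplex Red, 2 U/mL HRP, 2 mM p-tyramine added for 20 min at 37 °C.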

[4] = biological target: Amyloid-beta precursor protein (Homo sapiens) (UniProt P05067); assay: Inhibition of self-induced Amyloid beta (1 to 42) (unknown origin) aggregation at 25 uM after 48 hrs by thioflavin T-based fluorometric assay relative to control
Sequence of Amyloid-beta precursor protein (Homo sapiens) (P05067 whole entry): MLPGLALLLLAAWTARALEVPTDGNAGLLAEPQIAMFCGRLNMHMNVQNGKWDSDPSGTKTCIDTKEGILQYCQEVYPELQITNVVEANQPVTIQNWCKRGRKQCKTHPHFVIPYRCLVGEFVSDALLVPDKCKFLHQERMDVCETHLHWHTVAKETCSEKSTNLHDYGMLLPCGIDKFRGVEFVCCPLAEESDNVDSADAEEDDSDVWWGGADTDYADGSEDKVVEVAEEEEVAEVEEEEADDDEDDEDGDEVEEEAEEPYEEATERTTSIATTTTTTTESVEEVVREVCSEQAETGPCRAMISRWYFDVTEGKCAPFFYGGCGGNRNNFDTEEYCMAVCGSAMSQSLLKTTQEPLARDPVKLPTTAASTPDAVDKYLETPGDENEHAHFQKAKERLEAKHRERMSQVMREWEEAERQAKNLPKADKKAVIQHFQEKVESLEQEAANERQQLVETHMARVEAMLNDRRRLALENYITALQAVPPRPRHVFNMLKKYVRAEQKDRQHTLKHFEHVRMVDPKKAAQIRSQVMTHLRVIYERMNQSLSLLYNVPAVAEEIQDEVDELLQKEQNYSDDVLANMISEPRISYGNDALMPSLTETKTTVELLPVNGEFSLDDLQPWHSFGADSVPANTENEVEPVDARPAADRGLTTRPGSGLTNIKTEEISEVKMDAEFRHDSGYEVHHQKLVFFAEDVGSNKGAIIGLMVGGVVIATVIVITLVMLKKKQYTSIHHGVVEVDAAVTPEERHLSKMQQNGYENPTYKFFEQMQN
Method in brief: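 Aβ1-42 stock (2000 μM in 1% ammonium hydroxide) diluted in 50 mM phosphate pH 7.4. Peptide (final 25 μM) incubated with or without compound (25 μM) at 37 °C for 48 h. Then diluted in 50 mM glycine-NaOH pH 8.0 containing 5 μM thioflavin T, read after 5 min (ex 446/em 490 nm). Inhibition = (1 − IFi/IFc) × 100 after blank subtraction. Mean ± SD of three independent experiments.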

Mus musculus [5] = assay: Acute toxicity in Kunming mouse assessed as mortality at 2.4 mmol/kg, po administered as single dose via gavage measured continuously for first 4 hrs, intermittently for next 24 hrs and occasionally thereafter for 14 days; assay type: organism-based; details: in vivo
Method in brief: (§1)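 Male KM mice (22 days old, 18–20 g), 15 in total, randomly split into 3 groups of 5. Kept on a 12 h light/dark cycle at 20-22 °C and 60-70% humidity, fasted overnight with free water. Single oral dose of 2.4 mmol/kg suspended in 0.5% CMC-Na. Mortality, behaviour, water and food intake, and body weight followed over 14 days.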

Mus musculus [6] = assay: Acute toxicity in Kunming mouse assessed as abnormal change in water consumption at 2.4 mmol/kg, po administered as single dose via gavage measured continuously for first 4 hrs, intermittently for next 24 hrs and occasionally thereafter for 14 days; assay type: organism-based; details: in vivo; method in brief: as §1
Mus musculus [7] = assay: Acute toxicity in Kunming mouse assessed as abnormal change in food consumption at 2.4 mmol/kg, po administered as single dose via gavage measured continuously for first 4 hrs, intermittently for next 24 hrs and occasionally thereafter for 14 days; assay type: organism-based; details: in vivo; method in brief: as §1
Mus musculus [8] = assay: Acute toxicity in Kunming mouse assessed as abnormal change in body weight at 2.4 mmol/kg, po administered as single dose via gavage measured continuously for first 4 hrs, intermittently for next 24 hrs and occasionally thereafter for 14 days; assay type: organism-based; details: in vivo; method in brief: as §1
Mus musculus [9] = assay: Cardiotoxicity in Kunming mouse at 2.4 mmol/kg, po administered as single dose via gavage measured continuously for first 4 hrs, intermittently for next 24 hrs and occasionally thereafter for 14 days by […]; assay type: toxicity, organism-based; details: in vivo
Method in brief: (§2)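 Male KM mice (18–20 g) received a single oral 2.4 mmol/kg dose in 0.5% CMC-Na suspension after an overnight fast. All animals were sacrificed on day 14 after dosing, and heart, liver and kidneys were examined macroscopically for damage.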

Mus musculus [10] = assay: Hepatotoxicity in Kunming mouse at 2.4 mmol/kg, po administered as single dose via gavage measured continuously for first 4 hrs, intermittently for next 24 hrs and occasionally thereafter for 14 days by […]; assay type: toxicity, organism-based; details: in vivo; method in brief: as §2
Mus musculus [11] = assay: Nephrotoxicity in Kunming mouse at 2.4 mmol/kg, po administered as single dose via gavage measured continuously for first 4 hrs, intermittently for next 24 hrs and occasionally thereafter for 14 days […]; assay type: toxicity, organism-based; details: in vivo; method in brief: as §2
Mus musculus [12] = assay: Acute toxicity in Kunming mouse assessed as effect on serum AST level at 2.4 mmol/kg, po administered as single dose via gavage measured continuously for first 4 hrs, intermittently for next 24 hrs and occasionally thereafter for 14 days; assay type: organism-based; details: in vivo
Method in brief: (§3)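 Male KM mice (18–20 g), fasted overnight, given one oral 2.4 mmol/kg dose suspended in 0.5% CMC-Na. On day 14, orbital blood was collected before decapitation and serum AST and ALT activities measured against a control group. Mean ± SD of three independent experiments.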

Mus musculus [13] = assay: Acute toxicity in Kunming mouse assessed as effect on serum ALT level at 2.4 mmol/kg, po administered as single dose via gavage measured continuously for first 4 hrs, intermittently for next 24 hrs and occasionally thereafter for 14 days; assay type: organism-based; details: in vivo; method in brief: as §3

SMILES | IC50 [2] [µM] | IC50 [3] [µM] | Ratio IC50 (Homo sapiens) | other results
C[C@]12CC[C@@H]3c4ccc(O)cc4CC[C@H]3[C@@H]1CC[C@@H]2O [ESTRADIOL] |  |  |  | Papp at 16 h [1]: 8 ×10⁻⁶ cm/s
C#CCN(CCOc1ccc2ccc(=O)oc2c1)Cc1cccc(F)c1 | 53.3 | 5.53 | 9.64 | 
C#CCN(CCCOc1ccc2ccc(=O)oc2c1)Cc1ccc(C(C)C)cc1 | 77.4 | 7.58 | 10.2 | 
C#CCN(CCCOc1ccc2ccc(=O)oc2c1)Cc1ccc(F)c(F)c1 | 49.2 | 4.86 | 10.1 | 
C#CCN(CCOc1ccc2ccc(=O)oc2c1)Cc1ccccc1 | 89.5 | 8.3 | 10.8 | 
C#CCN(CCCCOc1ccc2ccc(=O)oc2c1)Cc1cccc(F)c1 | 69.1 | 1.55 | 44.6 | 
C#CCN(CCCCOc1ccc2ccc(=O)oc2c1)Cc1cccc(OC)c1 | 78.6 | 2.34 | 33.6 | inhibition [4]: 38.2%
C#CCN(CCCCOc1ccc2ccc(=O)oc2c1)Cc1ccc(OC)cc1 | 54.5 | 1.13 | 48.2 | inhibition [4]: 49.1%
C#CCN(CCCOc1ccc2ccc(=O)oc2c1)Cc1ccccc1 | 38.6 | 3.74 | 10.3 | 
C#CCN(CCOc1ccc2ccc(=O)oc2c1)Cc1ccc(F)c(F)c1 | 40.8 | 9.62 | 4.24 | 
C#CCN(CCCCOc1ccc2ccc(=O)oc2c1)Cc1ccc(F)c(F)c1 | 93.2 | 2.37 | 39.4 | inhibition [4]: 30.6%
C#CCN(C)Cc1ccccc1 [PARGYLINE] |  |  |  | Activity (Mus musculus [5]): Non-Toxic; Activity (Mus musculus [6]): Non-Toxic; Activity (Mus musculus [7]): Non-Toxic; Activity (Mus musculus [8]): Non-Toxic; Activity (Mus musculus [9]): Non-Toxic; Activity (Mus musculus [10]): Non-Toxic; Activity (Mus musculus [11]): Non-Toxic; Activity (Mus musculus [12]): Non-Toxic; Activity (Mus musculus [13]): Non-Toxic
C#CCN(CCCOc1ccc2ccc(=O)oc2c1)Cc1cccc(F)c1 | 29.3 | 4.44 | 6.59 | 
